Measured values taken from ChEMBL document CHEMBL1255448, “The 6-aminoquinolone WC5 inhibits human cytomegalovirus replication at an early stage by interfering with the transactivating activity of viral immediate-early 2 protein” (Antimicrob Agents Chemother, 2010).
Calls of active or inactive are those of the source. No cut-off for these calls is given here. *1 amine or outer side, *2 acyl side, *3 side chain or, on linkers, in order; H or OH if unused. Where a SMILES comes first, the peptide text is derived from it. Bridges are numbered along the chain shown (N, C = ends). Roman numbers before positions name the chains, in order. [ ]: non-standard residue; d: D form. Actinocin(9to1) = Cc1c2oc3c(C)ccc(C(=O)[*:1])c3nc-2c(C(=O)[*:2])c(N)c1=O; NMeV = CN[C@H](C(=O)O)C(C)C; Sar = CNCC(=O)O

Experiments:
Human betaherpesvirus 5 [1] = assay: Antiviral activity against 0.1 MOI human cytomegalovirus AD169 infected in human HFF assessed as inhibition of viral replication up to 72 hrs post infection; format: functional, organism-based
Human betaherpesvirus 5 [2] = assay: Antiviral activity against human cytomegalovirus AD169 infected in human HFF assessed as inhibition of plaque formation by plaque reduction assay; format: functional, organism-based; settings: Human betaherpesvirus 5, AD169
Outline: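 Plaque reduction against AD169 in HFF. EC50 is the concentration giving 50% inhibition of plaque formation, reported as mean ± SD of at least three independent experiments run in duplicate.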

[3] = Selectivity index, ratio of CC50 for human HFF to EC50 for human cytomegalovirus AD169
Outline: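 Selectivity index is CC50 from the HFF MTT assay divided by EC50 from the AD169 plaque reduction assay in HFF.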

Human betaherpesvirus 5 [4] = assay: Antiviral activity against 1 MOI human cytomegalovirus AD169 infected in human HFF assessed as virus yield reduction by yield reduction assay; format: functional, organism-based; settings: Human betaherpesvirus 5, AD169
Human betaherpesvirus 5 [5] = assay: Antiviral activity against 0.1 MOI human cytomegalovirus AD169 infected in human HFF assessed as virus yield reduction by yield reduction assay; format: functional, organism-based; settings: Human betaherpesvirus 5, AD169
Human betaherpesvirus 5 [6] = assay: Antiviral activity against human cytomegalovirus AD169 in human HFF assessed as reduction of viral attachment to fibroblast after 2 hrs at 37 degC; format: functional, organism-based
Human betaherpesvirus 5 [7] = assay: Antiviral activity against 0.1 MOI human cytomegalovirus AD169 infected in human U373-MG cells expressing UL54-EGFP reporter assessed as inhibition of EGFP expression after 48 hrs of infection by confocal fluorescence microscopy; format: functional, organism-based; settings: U-373MG ATCC
Outline: (§1)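 Stable U373-MG reporter cells were seeded on coverslips at 3×10^5 per well and infected with AD169 at MOI 0.1 or 0.5. They were then treated with 50 µM drug, 5 µM fomivirsen (also given 1 h before and during infection) or 0.2% DMSO. At 48 h p.i. cells were fixed in 4% paraformaldehyde for 15 min, and EGFP-positive cells were counted by confocal microscopy at 20×.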

Human betaherpesvirus 5 [8] = assay: Antiviral activity against 0.1 MOI human cytomegalovirus AD169 infected in human U373-MG cells expressing UL112/113-EGFP reporter assessed as inhibition of EGFP expression after 48 hrs of infection by confocal fluorescence microscopy; format: functional, organism-based; settings: U-373MG ATCC; outline: as §1
Human betaherpesvirus 5 [9] = assay: Antiviral activity against 0.1 MOI human cytomegalovirus AD169 infected in human HFF assessed as inhibition of immediate early phase mRNA expression after 16 hrs by RT-PCR analysis; format: functional, organism-based
Outline: (§2)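 HFF seeded at 6×10^5 per well, infected with AD169 at MOI 0.1 PFU/cell, then given 50 µM drug or 0.2% DMSO. ActD 5 µg/ml, CHX 75 µg/ml and FOS 750 µM served as IE, E and L transcription controls. Total RNA was taken at 16 and 48 h p.i.; 1 µg was reverse-transcribed with random hexamers and MuLV RT. PCR used UL122/UL123 (IE), UL54/UL84 (E) and UL55/UL75 (L) primers with a β-actin control, and products were read on ethidium bromide agarose gels.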

Human betaherpesvirus 5 [10] = assay: Antiviral activity against 0.1 MOI human cytomegalovirus AD169 infected in human HFF assessed as inhibition of early phase mRNA expression after 16 hrs by RT-PCR analysis; format: functional, organism-based; outline: as §2
Human betaherpesvirus 5 [11] = assay: Antiviral activity against 0.1 MOI human cytomegalovirus AD169 infected in human HFF assessed as inhibition of late phase mRNA expression after 16 hrs by RT-PCR analysis; format: functional, organism-based; outline: as §2
Human betaherpesvirus 5 [12] = assay: Antiviral activity against 0.1 MOI human cytomegalovirus AD169 infected in human HFF assessed as inhibition of immediate early phase mRNA expression after 48 hrs by RT-PCR analysis; format: functional, organism-based; outline: as §2
Human betaherpesvirus 5 [13] = assay: Antiviral activity against 0.1 MOI human cytomegalovirus AD169 infected in human HFF assessed as inhibition of early phase mRNA expression after 48 hrs by RT-PCR analysis; format: functional, organism-based; outline: as §2
[14] = Cytotoxicity against human HFF by MTT assay; format: cell-based; settings: HFF cells
Outline: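 Cytotoxicity in HFF was measured by MTT reduction. CC50 is the concentration causing 50% cytotoxicity, reported as mean ± SD of at least three independent experiments run in quadruplicate.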

Human betaherpesvirus 5 [15] = assay: Antiviral activity against 0.1 MOI human cytomegalovirus AD169 infected in human HFF assessed as inhibition of immediate early phase P72 protein expression after 24 hrs by Western blot analysis; format: functional, organism-based
Outline: (§3)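 HFF infected with HCMV AD169 at MOI 0.1 PFU/cell, treated with 50 µM compound or 0.2% DMSO. ActD 5 µg/ml, CHX 75 µg/ml and FOS 750 µM served as controls. Harvests at 24, 48 and 72 h p.i. were lysed in NP-40 buffer, then SDS-PAGE and PVDF blotting. Probes were anti-IE1/IE2 (p72/p86) MAb or anti-UL55, then HRP secondary and ECL. β-actin reprobe was the internal control.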

Human betaherpesvirus 5 [16] = assay: Antiviral activity against 0.1 MOI human cytomegalovirus AD169 infected in human HFF assessed as inhibition of immediate early phase P86 protein expression after 24 hrs by Western blot analysis; format: functional, organism-based; outline: as §3
Human betaherpesvirus 5 [17] = assay: Antiviral activity against 0.1 MOI human cytomegalovirus AD169 infected in human HFF assessed as inhibition of early phase UL54 mRNA expression after 16 hrs by RT-PCR analysis
Human betaherpesvirus 5 [18] = assay: Antiviral activity against 0.1 MOI human cytomegalovirus AD169 infected in human HFF assessed as inhibition of early phase UL84 mRNA expression after 16 hrs by RT-PCR analysis
[19] = Inhibition of human cytomegalovirus DNA polymerase catalytic subunit UL54 assessed as incorporation of [3H]dTTP; design: species or system Human betaherpesvirus 5
Outline: (§4)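 Filter-based assay with purified baculovirus-expressed UL54 catalytic subunit, alone or with UL44 accessory subunit. Incorporation of [3H]dTTP into poly(dA)-oligo(dT)12-18 template-primer was measured across serial compound dilutions, with FOS as control. Means ± standard deviations from four independent experiments.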

[20] = Inhibition of human cytomegalovirus DNA polymerase catalytic subunit UL54/UL44 assessed as incorporation of [3H]dTTP; design: species or system Human betaherpesvirus 5; outline: as §4
Human betaherpesvirus 5 [21] = assay: Antiviral activity against 0.1 MOI human cytomegalovirus AD169 infected in human HFF assessed as inhibition of late phase UL55 protein expression after 72 hrs of infection by Western blot analysis; format: functional, organism-based; outline: as §3

Molecule: Nc1nc2c(ncn2COC(CO)CO)c(=O)[nH]1 [GANCICLOVIR]
- Activity (Human betaherpesvirus 5 [1]): inactive
- EC50 (Human betaherpesvirus 5 [2]): 1.9 µM
- Selectivity Index [3]: 289
- EC90 (Human betaherpesvirus 5 [4]): 0.8 µM
- EC90 (Human betaherpesvirus 5 [5]): 1 µM

Molecule: Cc1cn([C@H]2C[C@H](OP(O)(=S)OC[C@H]3O[C@@H](n4ccc(N)nc4=O)C[C@@H]3OP(O)(=S)OC[C@H]3O[C@@H](n4cnc5c(=O)[nH]c(N)nc54)C[C@@H]3OP(O)(=S)OC[C@H]3O[C@@H](n4cc(C)c(=O)[nH]c4=O)C[C@@H]3OP(O)(=S)OC[C@H]3O[C@@H](n4ccc(N)nc4=O)C[C@@H]3OP(O)(=S)OC[C@H]3O[C@@H](N4C(=O)C5N=CNC5N=C4N)C[C@@H]3OP(O)(=S)OC[C@H]3O[C@@H](n4cc(C)c(=O)[nH]c4=O)C[C@@H]3OP(O)(=S)OC[C@H]3O[C@@H](n4cc(C)c(=O)[nH]c4=O)C[C@@H]3OP(O)(=S)OC[C@H]3O[C@@H](n4cc(C)c(=O)[nH]c4=O)C[C@@H]3OP(O)(=S)OC[C@H]3O[C@@H](n4cc(C)c(=O)[nH]c4=O)C[C@@H]3OP(O)(=S)OC[C@H]3O[C@@H](N4C=NC5C(=O)NC(N)=NC54)C[C@@H]3OP(O)(=S)OC[C@H]3O[C@@H](n4cc(C)c(=O)[nH]c4=O)C[C@@H]3OP(O)(=S)OC[C@H]3O[C@@H](n4ccc(N)nc4=O)C[C@@H]3OP(O)(=S)OC[C@H]3O[C@@H](N4C=NC5C(=O)NC(N)=NC54)C[C@@H]3OP(O)(=S)OC[C@H]3O[C@@H](n4cc(C)c(=O)[nH]c4=O)C[C@@H]3OP(O)(=S)OC[C@H]3O[C@@H](n4cc(C)c(=O)[nH]c4=O)C[C@@H]3OP(O)(=S)OC[C@H]3O[C@@H](n4cc(C)c(=O)[nH]c4=O)C[C@@H]3OP(O)(=S)OC[C@H]3O[C@@H](n4cc(C)c(=O)[nH]c4=O)C[C@@H]3OP(O)(=S)OC[C@H]3O[C@@H](n4cnc5c(=O)[nH]c(N)nc54)C[C@@H]3OP(O)(=S)OC[C@H]3O[C@@H](n4cc(C)c(=O)[nH]c4=O)C[C@@H]3OP(O)(=S)OC[C@H]3O[C@@H](n4ccc(N)nc4=O)C[C@@H]3OP(O)(=S)OC[C@H]3O[C@@H](N4C=NC5C(=O)NC(N)=NC54)C[C@@H]3OP(O)(=S)OC[C@H]3O[C@@H](n4cc(C)c(=O)[nH]c4=O)C[C@@H]3OP(O)(=S)OC[C@H]3O[C@@H](n4cc(C)c(=O)[nH]c4=O)C[C@@H]3O)[C@@H](CO)O2)c(=O)[nH]c1=O (stereo partly specified)
- Activity (Human betaherpesvirus 5 [6]): Active

Molecule: FOMIVIRSEN SODIUM
- inhibition (Human betaherpesvirus 5 [7]): Active
- inhibition (Human betaherpesvirus 5 [8]): Active

Molecule: Cc1c2oc3c(C)ccc(C(=O)N[C@@H]4C(=O)N[C@H](C(C)C)C(=O)N5CCC[C@H]5C(=O)N(C)CC(=O)N(C)[C@@H](C(C)C)C(=O)O[C@@H]4C)c3nc-2c(C(=O)N[C@@H]2C(=O)N[C@H](C(C)C)C(=O)N3CCC[C@H]3C(=O)N(C)CC(=O)N(C)[C@@H](C(C)C)C(=O)O[C@@H]2C)c(N)c1=O (I: T[dV]P[Sar][NMeV] / II: T[dV]P[Sar][NMeV]; ester I:1-I:C, II:1-II:C; linker I:N-II:N via Actinocin(9to1))
- inhibition (Human betaherpesvirus 5 [9]): inactive
- inhibition (Human betaherpesvirus 5 [10]): inactive
- inhibition (Human betaherpesvirus 5 [11]): inactive
- inhibition (Human betaherpesvirus 5 [12]): inactive
- inhibition (Human betaherpesvirus 5 [13]): inactive

Molecule: CC(C)(C)n1cc(C(=O)O)c(=O)c2cc(N)c(N3CCN(c4ccccn4)CC3)cc21
- EC50 (Human betaherpesvirus 5 [2]): 36.7 µM
- CC50 [14]: ≥ 475 µM
- Selectivity Index [3]: >=13

Molecule: O=C(O)c1cn(C2CC2)c2cc(N3CCN(c4ccccn4)CC3)ccc2c1=O
- EC50 (Human betaherpesvirus 5 [2]): 5.6 µM
- CC50 [14]: 390 µM
- Selectivity Index [3]: 70

Molecule: CCOC(=O)c1cn(C2CC2)c2cc(N3CCN(c4ccccn4)CC3)c(N)cc2c1=O
- EC50 (Human betaherpesvirus 5 [2]): > 50 µM
- CC50 [14]: 409 µM
- Selectivity Index [3]: > 8

Molecule: Cn1cc(C(=O)O)c(=O)c2cc(N)c(N3CCN(c4ccccn4)CC3)cc21
- EC50 (Human betaherpesvirus 5 [2]): 0.7 µM
- Selectivity Index [3]: 77

Molecule: Nc1cc2c(=O)c(C(=O)O)cn(C3CC3)c2cc1N1CCN(c2nc3ccccc3s2)CC1
- EC50 (Human betaherpesvirus 5 [2]): 0.02 µM
- Selectivity Index [3]: 225

Molecule: C[C@@H]1C[C@@H]([C@H](O)CC2CC(=O)NC(=O)C2)C(=O)[C@@H](C)C1
- inhibition (Human betaherpesvirus 5 [15]): Active
- inhibition (Human betaherpesvirus 5 [16]): Active
- inhibition (Human betaherpesvirus 5 [17]): Active
- inhibition (Human betaherpesvirus 5 [18]): Active

Molecule: O=C(NCP(=O)(O)O)OCc1ccccc1 [(BENZYLOXYCARBONYLAMINO)METHYLPHOSPHONIC ACID]
- IC50 [19]: 3.1 µM
- IC50 [20]: 5.5 µM
- inhibition (Human betaherpesvirus 5 [21]): Active

Molecule: CC(C)(C)n1cc(C(=O)O)c(=O)c2cc(N)c(N3CCN(c4nc5ccccc5s4)CC3)cc21
- EC50 (Human betaherpesvirus 5 [2]): 0.18 µM
- CC50 [14]: 5.8 µM
- Selectivity Index [3]: 32
